From ChEMBL document CHEMBL4152264, “Design, synthesis, antiproliferative activity and docking studies of quinazoline derivatives bearing 2,3-dihydro-indole or 1,2,3,4-tetrahydroquinoline as potential EGFR inhibitors” (Eur J Med Chem, 2018)

Legend:
MCF7 = test: Antiproliferative activity against human MCF7 cells after 72 hrs by MTT assay; format: functional, cell-based; details: MCF7, 72 h
A549 [1] = test: Antiproliferative activity against human A549 cells after 72 hrs by MTT assay; format: functional, cell-based; details: A549, 72 h
PC-3 = test: Antiproliferative activity against human PC3 cells after 72 hrs by MTT assay; format: functional, cell-based; details: PC-3, 72 h
Procedure, shortened: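 Cells grown in MEM with 10% FBS. About 4×10³ cells per well seeded and incubated 24 h at 37 °C, 5% CO₂. Compounds added at indicated final concentrations for 72 h. MTT at 5 µg/mL final for 4 h at 37 °C. Formazan dissolved in DMSO, absorbance read at 492 nm with 630 nm reference. Tested three times; IC50 is the mean of two determinations.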

[2] = Solubility of the compound in water; format: physicochemical; details: buffer
[3] = target: Epidermal growth factor receptor (Homo sapiens, UniProt P00533); test: Inhibition of wild type EGFR (unknown origin) using FAM-labeled peptide substrate after 10 mins by mobility shift assay
Chain of Epidermal growth factor receptor (Homo sapiens, UniProt P00533) (P00533 whole entry): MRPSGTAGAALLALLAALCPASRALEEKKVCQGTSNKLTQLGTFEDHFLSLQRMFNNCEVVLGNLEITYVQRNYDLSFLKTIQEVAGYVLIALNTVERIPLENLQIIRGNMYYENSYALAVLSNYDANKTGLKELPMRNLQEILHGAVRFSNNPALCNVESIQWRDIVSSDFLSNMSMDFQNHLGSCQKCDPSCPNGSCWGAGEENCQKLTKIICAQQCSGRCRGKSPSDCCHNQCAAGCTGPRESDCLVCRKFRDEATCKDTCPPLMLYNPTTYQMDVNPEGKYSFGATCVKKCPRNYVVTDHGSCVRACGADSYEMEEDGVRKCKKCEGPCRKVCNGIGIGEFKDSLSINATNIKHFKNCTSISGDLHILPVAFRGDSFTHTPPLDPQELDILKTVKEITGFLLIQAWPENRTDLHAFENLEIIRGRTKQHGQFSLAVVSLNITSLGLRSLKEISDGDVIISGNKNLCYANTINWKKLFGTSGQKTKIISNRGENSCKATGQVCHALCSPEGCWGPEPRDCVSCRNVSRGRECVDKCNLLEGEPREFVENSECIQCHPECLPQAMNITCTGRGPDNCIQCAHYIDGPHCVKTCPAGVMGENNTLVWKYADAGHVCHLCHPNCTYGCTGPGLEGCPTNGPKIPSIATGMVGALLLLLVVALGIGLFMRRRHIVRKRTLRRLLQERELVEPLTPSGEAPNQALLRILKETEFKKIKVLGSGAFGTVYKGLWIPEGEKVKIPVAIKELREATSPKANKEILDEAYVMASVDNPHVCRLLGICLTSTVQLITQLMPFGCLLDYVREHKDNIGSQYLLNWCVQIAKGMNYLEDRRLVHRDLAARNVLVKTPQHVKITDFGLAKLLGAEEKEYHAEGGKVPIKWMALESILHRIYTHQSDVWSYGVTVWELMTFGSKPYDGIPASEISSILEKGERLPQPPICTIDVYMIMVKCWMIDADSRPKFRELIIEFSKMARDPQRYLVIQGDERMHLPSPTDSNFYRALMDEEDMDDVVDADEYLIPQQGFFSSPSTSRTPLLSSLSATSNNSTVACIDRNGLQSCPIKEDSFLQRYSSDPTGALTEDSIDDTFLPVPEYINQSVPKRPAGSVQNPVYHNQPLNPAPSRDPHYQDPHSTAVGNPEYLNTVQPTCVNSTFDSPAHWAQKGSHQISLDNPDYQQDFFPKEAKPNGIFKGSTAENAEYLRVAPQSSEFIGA

[4] = target: Epidermal growth factor receptor (Homo sapiens, UniProt P00533, T790M); test: Inhibition of wild type EGFR T790M mutant (unknown origin) using FAM-labeled peptide substrate after 10 mins by mobility shift assay
Chain of Epidermal growth factor receptor (Homo sapiens, UniProt P00533, T790M) (P00533 25-1210 T790M limits assumed): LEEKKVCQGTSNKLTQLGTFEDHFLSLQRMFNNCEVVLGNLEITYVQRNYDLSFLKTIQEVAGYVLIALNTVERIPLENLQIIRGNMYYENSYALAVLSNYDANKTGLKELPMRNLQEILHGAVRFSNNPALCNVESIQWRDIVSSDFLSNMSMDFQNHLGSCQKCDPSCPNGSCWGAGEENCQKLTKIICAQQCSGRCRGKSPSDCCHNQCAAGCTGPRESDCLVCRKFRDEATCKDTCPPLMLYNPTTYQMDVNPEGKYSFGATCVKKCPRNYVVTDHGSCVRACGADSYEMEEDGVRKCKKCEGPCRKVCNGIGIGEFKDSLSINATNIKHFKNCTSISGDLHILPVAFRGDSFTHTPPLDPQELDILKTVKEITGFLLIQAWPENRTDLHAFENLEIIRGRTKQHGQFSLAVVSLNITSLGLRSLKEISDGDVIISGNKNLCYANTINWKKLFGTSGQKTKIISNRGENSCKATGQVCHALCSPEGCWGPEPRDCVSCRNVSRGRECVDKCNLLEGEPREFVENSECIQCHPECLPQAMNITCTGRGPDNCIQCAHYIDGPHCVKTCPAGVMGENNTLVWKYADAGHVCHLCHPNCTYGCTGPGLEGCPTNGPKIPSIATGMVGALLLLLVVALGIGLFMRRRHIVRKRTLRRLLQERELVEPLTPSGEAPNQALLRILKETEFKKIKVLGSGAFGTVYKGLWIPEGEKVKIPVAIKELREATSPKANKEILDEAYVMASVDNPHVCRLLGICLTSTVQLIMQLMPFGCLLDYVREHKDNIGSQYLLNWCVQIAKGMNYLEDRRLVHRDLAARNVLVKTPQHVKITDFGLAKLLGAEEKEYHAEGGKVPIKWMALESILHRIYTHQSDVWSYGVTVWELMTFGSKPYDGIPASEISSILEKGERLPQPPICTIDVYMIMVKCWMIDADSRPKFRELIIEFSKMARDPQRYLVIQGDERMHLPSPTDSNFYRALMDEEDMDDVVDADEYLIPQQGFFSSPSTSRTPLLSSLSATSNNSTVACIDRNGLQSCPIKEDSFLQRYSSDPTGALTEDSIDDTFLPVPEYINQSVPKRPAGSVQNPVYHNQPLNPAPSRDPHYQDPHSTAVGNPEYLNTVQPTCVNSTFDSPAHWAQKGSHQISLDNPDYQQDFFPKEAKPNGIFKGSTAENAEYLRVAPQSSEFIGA

A549 [5] = test: Induction of apoptosis in human A549 cells assessed as late apoptotic cells at 0.5 uM after 48 hrs by Annexin V-FITC/propidium iodide staining based flow cytometry (reference value: 2.07%); format: functional
A549 [6] = test: Induction of apoptosis in human A549 cells assessed as early apoptotic cells at 0.5 uM after 48 hrs by Annexin V-FITC/propidium iodide staining based flow cytometry (reference value: 5.61%); format: functional
A549 [7] = test: Induction of apoptosis in human A549 cells assessed as live cells at 0.5 uM after 48 hrs by Annexin V-FITC/propidium iodide staining based flow cytometry (reference value: 91.81%); format: functional
A549 [8] = test: Induction of apoptosis in human A549 cells assessed as necrotic cells at 0.5 uM after 48 hrs by Annexin V-FITC/propidium iodide staining based flow cytometry (reference value: 0.51%); format: functional

Row | SMILES | IC50 (MCF7) [µM] | IC50 (A549 [1]) [µM] | IC50 (PC-3) [µM] | solubility [2] | IC50 [3] [µM] | IC50 [4] [µM] | Activity (A549 [5]) [%] | Activity (A549 [6]) [%] | Activity (A549 [7]) [%] | Activity (A549 [8]) [%]
1 | C=CC(=O)Nc1cc2c(N3CCc4ccccc43)ncnc2cc1OC | 11.7 | 5.58 | 5.94 | Insoluble |  |  |  |  |  | 
2 | CCC/C=C/C(=O)Nc1cc2c(N3CCCc4ccccc43)ncnc2cc1O[C@@H]1CCOC1 | 4.23 | 7.32 | 11.8 | Insoluble |  |  |  |  |  | 
3 | C/C=C/C(=O)Nc1cc2c(N3CCCc4ccccc43)ncnc2cc1O[C@@H]1CCOC1 | 5.93 | 10.8 | 9.35 | Insoluble |  |  |  |  |  | 
4 | CN(C)C/C=C/C(=O)Nc1cc2c(Nc3ccc(F)c(Cl)c3)ncnc2cc1O[C@@H]1CCOC1 |  |  | 2.51 |  |  |  | 4.27 | 13.53 | 81.34 | 0.86
5 | CCN(CC)C/C=C/C(=O)Nc1cc2c(N3CCCc4ccccc43)ncnc2cc1OC | 5.31 | 6.41 | 6.89 |  |  |  |  |  |  | 
6 | C/C=C/C(=O)Nc1cc2c(N3CCc4ccccc43)ncnc2cc1O[C@@H]1CCOC1 | 4.9 | 2.61 | 5.22 | Insoluble | 0.029 | 0.192 |  |  |  | 
7 | COc1cc2ncnc(N3CCc4ccccc43)c2cc1NC(=O)/C=C/CN(C)C | 3.37 | 2.04 | 2.19 |  |  |  |  |  |  | 
8 | C=C(C)C(=O)Nc1cc2c(N3CCc4ccccc43)ncnc2cc1OC | 11.1 | 7.32 | 4.83 | Insoluble |  |  |  |  |  | 
9 | O=C(/C=C/CN1CCCC1)Nc1cc2c(N3CCc4ccccc43)ncnc2cc1O[C@@H]1CCOC1 | 2.31 | 2.23 | 1.51 |  |  |  |  |  |  | 
10 | CCN(CC)C/C=C/C(=O)Nc1cc2c(N3CCCc4ccccc43)ncnc2cc1O[C@@H]1CCOC1 | 3.87 | 5.65 | 4.27 |  |  |  |  |  |  | 
11 | CC/C=C/C(=O)Nc1cc2c(N3CCc4ccccc43)ncnc2cc1O[C@@H]1CCOC1 | 8.84 | 10.9 | 9.59 | Insoluble |  |  |  |  |  | 
12 | COc1cc2ncnc(N3CCc4ccccc43)c2cc1NC(=O)/C=C/CN1CCC(CO)CC1 | 2.62 | 1.98 | 2.65 |  | 0.004 | 0.021 |  |  |  | 
13 | COc1cc2ncnc(N3CCc4ccccc43)c2cc1NC(=O)/C=C/C(C)C | 6.78 | 6.41 | 6.53 | Insoluble |  |  |  |  |  | 
14 | CN1CCN(C/C=C/C(=O)Nc2cc3c(N4CCc5ccccc54)ncnc3cc2O[C@@H]2CCOC2)CC1 | 5.35 | 6.09 | 4.21 |  |  |  |  |  |  | 
15 | C/C=C/C(=O)Nc1cc2c(N3CCc4ccccc43)ncnc2cc1OC | 4.03 | 8.29 | 8.12 | Insoluble |  |  |  |  |  | 
16 | O=C(/C=C/CN1CCCCC1)Nc1cc2c(N3CCc4ccccc43)ncnc2cc1O[C@@H]1CCOC1 | 1.89 | 4.66 | 4.51 |  |  |  |  |  |  | 
17 | CC/C=C/C(=O)Nc1cc2c(N3CCCc4ccccc43)ncnc2cc1OC | 2.87 | 5.03 | 6.31 | Insoluble |  |  |  |  |  | 
18 | COc1cc2ncnc(N3CCCc4ccccc43)c2cc1NC(=O)/C=C/CN1CCN(C)CC1 | 8.56 | 7.83 | 6.26 |  |  |  |  |  |  | 
19 | CC(C)/C=C/C(=O)Nc1cc2c(N3CCc4ccccc43)ncnc2cc1O[C@@H]1CCOC1 | 9.88 | 8.52 | 11.2 | Insoluble |  |  |  |  |  | 
20 | O=C(/C=C/CN1CCC(CO)CC1)Nc1cc2c(N3CCc4ccccc43)ncnc2cc1O[C@@H]1CCOC1 | 4.69 | 3.67 | 3.31 |  |  |  |  |  |  | 
21 | COc1cc2ncnc(N3CCc4ccccc43)c2cc1NC(=O)/C=C/CN1CCCCC1 | 1.68 | 2.54 | 4.18 |  | 0.0454 | 0.115 |  |  |  | 
22 | COc1cc2ncnc(N3CCc4ccccc43)c2cc1NC(=O)/C=C/CN1CCOCC1 | 8.45 | 9.25 | 8.29 |  |  |  |  |  |  | 

More lines, in order of falling IC50 (PC-3), values ahead:

Row | IC50 (MCF7) [µM] | IC50 (A549 [1]) [µM] | IC50 (PC-3) [µM] | solubility [2] | IC50 [3] [µM] | IC50 [4] [µM] | SMILES | Activity (A549 [5]) [%] | Activity (A549 [6]) [%] | Activity (A549 [7]) [%] | Activity (A549 [8]) [%]
23 | 14.4 | 14.1 | 14.3 | Insoluble |  |  | CC/C=C/C(=O)Nc1cc2c(N3CCCc4ccccc43)ncnc2cc1O[C@@H]1CCOC1 |  |  |  | 
24 | 7.18 | 5.87 | 9.45 |  |  |  | CN1CCN(C/C=C/C(=O)Nc2cc3c(N4CCCc5ccccc54)ncnc3cc2O[C@@H]2CCOC2)CC1 |  |  |  | 
25 | 4.55 | 9.11 | 9.23 | Insoluble |  |  | CCC/C=C/C(=O)Nc1cc2c(N3CCc4ccccc43)ncnc2cc1O[C@@H]1CCOC1 |  |  |  | 
26 | 6.43 | 5.36 | 9.18 |  |  |  | COc1cc2ncnc(N3CCc4ccccc43)c2cc1NC(=O)/C=C/CN1CCN(C)CC1 |  |  |  | 
27 | 11.1 | 7.91 | 9.02 | Insoluble |  |  | CC(C)=CC(=O)Nc1cc2c(N3CCCc4ccccc43)ncnc2cc1O[C@@H]1CCOC1 |  |  |  | 
28 | 4.68 | 6.82 | 8.51 | Insoluble |  |  | CC(C)/C=C/C(=O)Nc1cc2c(N3CCCc4ccccc43)ncnc2cc1O[C@@H]1CCOC1 |  |  |  | 
29 | 4.29 | 3.45 | 8.43 | Insoluble |  |  | COc1cc2ncnc(N3CCCc4ccccc43)c2cc1NC(=O)/C=C/C(C)C |  |  |  | 
30 | 6.39 | 6.27 | 7.84 | Insoluble |  |  | COc1cc2ncnc(N3CCc4ccccc43)c2cc1NC(=O)C=C(C)C |  |  |  | 
31 | 12.7 | 8.19 | 7.52 | Insoluble |  |  | C/C=C/C(=O)Nc1cc2c(N3CCCc4ccccc43)ncnc2cc1OC |  |  |  | 
32 | 5.74 | 6.97 | 7.15 |  |  |  | COc1cc2ncnc(N3CCCc4ccccc43)c2cc1NC(=O)/C=C/CN1CCC(CO)CC1 |  |  |  | 
33 | 6.87 | 5.41 | 6.13 | Insoluble |  |  | COc1cc2ncnc(N3CCCc4ccccc43)c2cc1NC(=O)C=C(C)C |  |  |  | 
34 | 4.03 | 2.47 | 5.89 | Insoluble | 0.017 | 0.186 | CC/C=C/C(=O)Nc1cc2c(N3CCc4ccccc43)ncnc2cc1OC |  |  |  | 
35 | 3.93 | 2.88 | 5.78 |  |  |  | COc1cc2ncnc(N3CCCc4ccccc43)c2cc1NC(=O)/C=C/CN1CCCCC1 |  |  |  | 
36 | 4.98 | 5.22 | 5.78 |  |  |  | CCN(CC)C/C=C/C(=O)Nc1cc2c(N3CCc4ccccc43)ncnc2cc1O[C@@H]1CCOC1 |  |  |  | 
37 | 4.25 | 6.51 | 5.78 |  |  |  | O=C(/C=C/CN1CCCC1)Nc1cc2c(N3CCCc4ccccc43)ncnc2cc1O[C@@H]1CCOC1 |  |  |  | 
38 | 4.96 | 5.3 | 5.46 |  |  |  | O=C(/C=C/CN1CCC(CO)CC1)Nc1cc2c(N3CCCc4ccccc43)ncnc2cc1O[C@@H]1CCOC1 |  |  |  | 
39 | 14.7 | 16.6 | 4.91 | Insoluble |  |  | C=C(C)C(=O)Nc1cc2c(N3CCc4ccccc43)ncnc2cc1O[C@@H]1CCOC1 |  |  |  | 
40 | 15.7 | 3.67 | 4.62 | Insoluble |  |  | CC(C)=CC(=O)Nc1cc2c(N3CCc4ccccc43)ncnc2cc1O[C@@H]1CCOC1 |  |  |  | 
41 | 3.16 | 2.92 | 4.24 | Insoluble |  |  | CCC/C=C/C(=O)Nc1cc2c(N3CCc4ccccc43)ncnc2cc1OC |  |  |  | 
42 | 2.85 | 2.32 | 4.17 |  |  |  | CN(C)C/C=C/C(=O)Nc1cc2c(N3CCCc4ccccc43)ncnc2cc1O[C@@H]1CCOC1 |  |  |  | 
43 | 1.99 | 1.69 | 3.69 |  |  |  | CCN(CC)C/C=C/C(=O)Nc1cc2c(N3CCc4ccccc43)ncnc2cc1OC |  |  |  | 
44 | 4.45 | 3.67 | 3.63 |  |  |  | O=C(/C=C/CN1CCCCC1)Nc1cc2c(N3CCCc4ccccc43)ncnc2cc1O[C@@H]1CCOC1 |  |  |  | 
45 | 5.95 | 9.32 | 2.71 | Insoluble |  |  | C=CC(=O)Nc1cc2c(N3CCc4ccccc43)ncnc2cc1O[C@@H]1CCOC1 |  |  |  | 
46 | 1.51 | 1.21 | 2.62 |  | 0.003 | 0.034 | COc1cc2ncnc(N3CCc4ccccc43)c2cc1NC(=O)/C=C/CN1CCCC1 |  |  |  | 
47 | 1.21 | 1.8 | 2.24 | Insoluble | 0.033 | 0.162 | CCC/C=C/C(=O)Nc1cc2c(N3CCCc4ccccc43)ncnc2cc1OC |  |  |  | 
48 | 1.77 | 1.65 | 1.75 |  | 0.072 | 0.107 | COc1cc2ncnc(N3CCCc4ccccc43)c2cc1NC(=O)/C=C/CN(C)C |  |  |  | 
49 | 3.19 | 2.23 | 1.74 |  |  |  | COc1cc2ncnc(N3CCCc4ccccc43)c2cc1NC(=O)/C=C/CN1CCCC1 |  |  |  | 
